Experimental data from ChEMBL document CHEMBL1139993, “Synthesis of sialic acid derivatives as ligands for the myelin-associated glycoprotein (MAG)” (Bioorg Med Chem, 2007).

Molecular target: T1, Myelin-associated glycoprotein (Homo sapiens) (UniProt P20916)
T1 sequence (whole entry): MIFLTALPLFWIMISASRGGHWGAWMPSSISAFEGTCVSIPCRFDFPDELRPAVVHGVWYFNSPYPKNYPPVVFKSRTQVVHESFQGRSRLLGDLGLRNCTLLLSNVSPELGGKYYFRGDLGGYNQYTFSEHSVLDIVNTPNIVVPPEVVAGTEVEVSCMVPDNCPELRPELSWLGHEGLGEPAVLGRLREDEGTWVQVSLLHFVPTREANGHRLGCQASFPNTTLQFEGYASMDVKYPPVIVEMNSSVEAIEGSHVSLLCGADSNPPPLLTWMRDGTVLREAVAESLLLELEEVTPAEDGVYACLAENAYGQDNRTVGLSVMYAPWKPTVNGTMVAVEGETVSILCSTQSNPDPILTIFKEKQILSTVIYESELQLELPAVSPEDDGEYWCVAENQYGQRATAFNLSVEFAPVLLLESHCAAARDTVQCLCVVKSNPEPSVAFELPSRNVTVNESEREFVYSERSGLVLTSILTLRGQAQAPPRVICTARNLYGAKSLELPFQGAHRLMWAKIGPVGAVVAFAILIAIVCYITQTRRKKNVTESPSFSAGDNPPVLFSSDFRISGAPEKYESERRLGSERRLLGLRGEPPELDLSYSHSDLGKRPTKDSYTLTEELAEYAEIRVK
Assay: Inhibition of MAG N-terminal three domains expressed in CHO cells at 20 mM

**Q.** Which inhibition does the source give for `CC(=O)N[C@H]1[C@H]([C@@H](O)[C@H](O)CO)O[C@](OCc2ccccc2)(C(=O)O)C[C@@H]1O` here?
**A.** < 50%

Molecular target: T1, Myelin-associated glycoprotein (Homo sapiens)
Assay: Inhibition of MAG N-terminal three domains expressed in CHO cells relative to Gal-beta-(1-3)-GalNAc-OSE
Type: cell-based
Method in brief: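 Fc-MAG_d1–3 fusion (N-terminal three MAG domains plus human IgG Fc) was expressed in CHO cells and protein A-agarose purified, then precomplexed with alkaline phosphatase-labelled anti-Fc antibody. It was added to plates with immobilized Neu5Ac plus inhibitor, incubated overnight at 4 °C, and washed. Bound protein was read as initial rate of fluorescein release from fluorescein diphosphate. IC50 was taken from at least eight concentrations.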

**Q.** Which Activity does the source give for `CCCCCC(=O)NC[C@@H](O)[C@H](O)[C@@H]1O[C@@](OCc2ccccc2)(C(=O)O)C[C@H](O)[C@H]1NC(C)=O` here?
**A.** 12

**Q.** How did the Activity turn out when `CC(=O)N[C@H]1[C@H]([C@@H](O)[C@H](O)CNC(=O)c2cc(=O)[nH]c(=O)[nH]2)O[C@@](OCc2ccccc2)(C(=O)O)C[C@@H]1O` was run?
**A.** 6.7

**Q.** How did the Activity turn out when `CC(=O)N[C@H]1[C@H]([C@@H](O)[C@H](O)CN=[N+]=[N-])O[C@@](OCc2ccccc2)(C(=O)O)C[C@@H]1O` was run?
**A.** 0.05

**Q.** Which Activity does the source give for `CC(=O)N[C@H]1[C@H]([C@@H](O)[C@H](O)CNC(=O)c2cccc(Cl)c2)O[C@@](OCc2ccccc2)(C(=O)O)C[C@@H]1O` here?
**A.** 483

**Q.** With `CC(=O)N[C@H]1[C@H]([C@@H](O)[C@H](O)CNC(=O)c2ccc(C(F)(F)F)cc2)O[C@@](OCc2ccccc2)(C(=O)O)C[C@@H]1O` as the molecule, how does the Activity read?
**A.** 207

**Q.** Which Activity does the source give for `COc1ccc(C(=O)NC[C@@H](O)[C@H](O)[C@@H]2O[C@@](OCc3ccccc3)(C(=O)O)C[C@H](O)[C@H]2NC(C)=O)cc1` here?
**A.** 290

**Q.** `CCCC(=O)NC[C@@H](O)[C@H](O)[C@@H]1O[C@@](OCc2ccccc2)(C(=O)O)C[C@H](O)[C@H]1NC(C)=O` was tested. Which Activity did it give?
**A.** 8.6

**Q.** With `CCCCCCCCCC(=O)NC[C@@H](O)[C@H](O)[C@@H]1O[C@@](OCc2ccccc2)(C(=O)O)C[C@H](O)[C@H]1NC(C)=O` as the molecule, how does the Activity read?
**A.** 12

**Q.** How did the Activity turn out when `CC(=O)N[C@H]1[C@H]([C@@H](O)[C@H](O)CNC(=O)c2ccc([N+](=O)[O-])cc2)O[C@@](OCc2ccccc2)(C(=O)O)C[C@@H]1O` was run?
**A.** 414

**Q.** For `CC(=O)N[C@H]1[C@@H]([C@H](O)[C@H](O)CNC(=O)c2ccccc2-c2ccccc2)O[C@@](OCc2ccccc2)(C(=O)O)C[C@@H]1O`, which Activity is on record?
**A.** 75

**Q.** For `CC(=O)N[C@H]1[C@@H]([C@H](O)[C@H](O)CNC(=O)c2ccc(-c3ccccc3)cc2)O[C@@](OCc2ccccc2)(C(=O)O)C[C@@H]1O`, which Activity is on record?
**A.** 191

**Q.** Which Activity does the source give for `CC(=O)N[C@H]1[C@H]([C@@H](O)[C@H](O)CO)O[C@@](OCc2ccccc2)(C(=O)O)C[C@@H]1O` here?
**A.** 0.62

**Q.** How did the Activity turn out when `CC(=O)N[C@H]1[C@H]([C@@H](O)[C@H](O)CNC(=O)c2ccc(Cl)cc2)O[C@@](OCc2ccccc2)(C(=O)O)C[C@@H]1O` was run?
**A.** 1070

**Q.** Which Activity does the source give for `CC(=O)N[C@H]1[C@H]([C@@H](O)[C@H](O)CNC(=O)c2ccccc2)O[C@@](OCc2ccccc2)(C(=O)O)C[C@@H]1O` here?
**A.** 690

**Q.** Which Activity does the source give for `CC(=O)N[C@H]1[C@H]([C@@H](O)[C@H](O)CNC(=O)c2ccc(Cl)c(Cl)c2)O[C@@](OCc2ccccc2)(C(=O)O)C[C@@H]1O` here?
**A.** 690

**Q.** How did the Activity turn out when `CC(=O)N[C@H]1[C@H]([C@@H](O)[C@H](O)COCc2ccccc2)O[C@@](OCc2ccccc2)(C(=O)O)C[C@@H]1O` was run?
**A.** 2.8

**Q.** How did the Activity turn out when `CC(=O)N[C@@H]1[C@@H]([C@@H](O)[C@H](O)CNC(=O)c2ccc(C)cc2)O[C@@](OCc2ccccc2)(C(=O)O)C[C@@H]1O` was run?
**A.** 806

**Q.** For `CC(=O)N[C@H]1[C@H]([C@@H](O)[C@H](O)CNC(=O)c2ccc(Cl)cc2Cl)O[C@@](OCc2ccccc2)(C(=O)O)C[C@@H]1O`, which Activity is on record?
**A.** 35
